Publication PMC7547215 (Proceedings of the National Academy of Sciences of the …, 2020)
Like-named read-outs stand apart in the source and are kept apart here.

Key:
murine IRE1 = murine IRE1 (Mus musculus, UniProt Q9EQY0); test: Fluorescence-based IRE1 endoribonuclease cleavage assay; assay type: biochemical
porcine RNase L [1] = target: T1, porcine RNase L (Sus scrofa, UniProt A5H025); test: Fluorescence-based RNase L endoribonuclease cleavage assay; assay type: biochemical
T1 sequence (A5H025 1-743): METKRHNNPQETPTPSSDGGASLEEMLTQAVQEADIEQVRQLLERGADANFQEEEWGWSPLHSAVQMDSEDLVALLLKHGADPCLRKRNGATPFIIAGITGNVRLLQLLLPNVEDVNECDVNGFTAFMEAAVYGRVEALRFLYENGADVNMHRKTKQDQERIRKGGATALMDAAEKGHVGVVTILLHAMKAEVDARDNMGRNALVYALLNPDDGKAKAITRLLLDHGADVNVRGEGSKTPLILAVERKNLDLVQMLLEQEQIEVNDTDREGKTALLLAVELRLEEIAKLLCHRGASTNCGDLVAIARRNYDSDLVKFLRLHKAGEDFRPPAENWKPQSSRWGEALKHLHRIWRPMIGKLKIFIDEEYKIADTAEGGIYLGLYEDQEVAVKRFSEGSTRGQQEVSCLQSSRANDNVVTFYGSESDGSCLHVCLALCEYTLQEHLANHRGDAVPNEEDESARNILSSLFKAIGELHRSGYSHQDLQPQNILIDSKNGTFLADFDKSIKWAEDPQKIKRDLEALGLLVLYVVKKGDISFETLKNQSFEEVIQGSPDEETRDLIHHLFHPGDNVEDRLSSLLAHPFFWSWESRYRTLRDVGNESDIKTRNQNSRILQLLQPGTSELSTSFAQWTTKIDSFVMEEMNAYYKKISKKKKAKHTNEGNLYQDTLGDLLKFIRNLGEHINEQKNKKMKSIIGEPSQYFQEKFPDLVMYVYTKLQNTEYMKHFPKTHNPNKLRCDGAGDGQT

porcine RNase L H680N = test: Differential scanning fluorimetry; assay type: binding
glycogen phosphorylase b = details: read-out: IC50, glycogen phosphorylase b; cited from earlier work
A549 cells = test: Cell survival; assay type: cell-based, human; details: up to 25 μM (SU 3 to 25 μM), over 30 h
Procedure, shortened: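 Human A549 cells cultured with test compound across a concentration series. Dye-labelled cells imaged in real time, and percent survival calculated. Mean ± SD of three survival profiles.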

Human CK2a = Human CK2a (Homo sapiens, UniProt P68400); test: In vitro inhibition of CK2α kinase activity; assay type: biochemical
Sequence of Human CK2a (P68400 whole entry): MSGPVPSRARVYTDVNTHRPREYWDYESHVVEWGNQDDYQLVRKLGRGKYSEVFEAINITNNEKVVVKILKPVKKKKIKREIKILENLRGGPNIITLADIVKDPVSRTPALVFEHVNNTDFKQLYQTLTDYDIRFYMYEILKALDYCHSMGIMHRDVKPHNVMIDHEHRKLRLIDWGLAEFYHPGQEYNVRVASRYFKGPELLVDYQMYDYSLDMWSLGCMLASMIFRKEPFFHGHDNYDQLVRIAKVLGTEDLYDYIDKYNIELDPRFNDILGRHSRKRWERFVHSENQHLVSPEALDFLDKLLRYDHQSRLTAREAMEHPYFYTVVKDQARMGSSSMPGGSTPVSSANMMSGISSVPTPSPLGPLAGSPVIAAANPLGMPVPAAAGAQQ

[2] = tested on: casein kinase IIalpha (CK2α); details: cited from earlier work
porcine RNase L [3] = target: T1, porcine RNase L; test: BODIPY-ATP fluorescence polarization binding/competition assay
[4] = target: T2, RNase L in human A549 cells (Homo sapiens, UniProt Q05823); test: rRNA cleavage after pIC transfection in A549 cells; assay type: cell-based
T2 sequence (Q05823 1-741): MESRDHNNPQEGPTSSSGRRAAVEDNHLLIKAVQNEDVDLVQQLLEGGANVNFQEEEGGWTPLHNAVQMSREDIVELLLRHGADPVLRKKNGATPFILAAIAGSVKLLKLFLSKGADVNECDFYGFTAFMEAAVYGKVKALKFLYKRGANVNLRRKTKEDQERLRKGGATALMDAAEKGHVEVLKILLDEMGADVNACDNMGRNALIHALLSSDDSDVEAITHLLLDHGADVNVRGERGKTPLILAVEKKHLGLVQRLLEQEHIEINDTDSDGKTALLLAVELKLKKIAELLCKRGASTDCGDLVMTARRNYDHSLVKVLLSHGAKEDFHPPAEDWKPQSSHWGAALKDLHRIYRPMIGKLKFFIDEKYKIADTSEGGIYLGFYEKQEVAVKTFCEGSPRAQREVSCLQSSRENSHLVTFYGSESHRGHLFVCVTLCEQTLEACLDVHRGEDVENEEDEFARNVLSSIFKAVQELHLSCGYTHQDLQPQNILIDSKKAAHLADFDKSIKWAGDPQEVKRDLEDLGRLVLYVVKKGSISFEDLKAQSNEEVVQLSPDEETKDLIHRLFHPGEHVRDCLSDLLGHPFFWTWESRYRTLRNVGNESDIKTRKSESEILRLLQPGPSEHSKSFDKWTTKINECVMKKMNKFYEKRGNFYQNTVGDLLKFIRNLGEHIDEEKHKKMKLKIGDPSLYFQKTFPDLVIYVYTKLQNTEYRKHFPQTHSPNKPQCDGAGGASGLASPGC

RNase L [5] = details: read-out: IC50, ribonuclease activity of RNase L in vitro; cited from earlier work
RNase L [6] = details: cited from earlier work

Sequence of murine IRE1 (Q9EQY0 21-977): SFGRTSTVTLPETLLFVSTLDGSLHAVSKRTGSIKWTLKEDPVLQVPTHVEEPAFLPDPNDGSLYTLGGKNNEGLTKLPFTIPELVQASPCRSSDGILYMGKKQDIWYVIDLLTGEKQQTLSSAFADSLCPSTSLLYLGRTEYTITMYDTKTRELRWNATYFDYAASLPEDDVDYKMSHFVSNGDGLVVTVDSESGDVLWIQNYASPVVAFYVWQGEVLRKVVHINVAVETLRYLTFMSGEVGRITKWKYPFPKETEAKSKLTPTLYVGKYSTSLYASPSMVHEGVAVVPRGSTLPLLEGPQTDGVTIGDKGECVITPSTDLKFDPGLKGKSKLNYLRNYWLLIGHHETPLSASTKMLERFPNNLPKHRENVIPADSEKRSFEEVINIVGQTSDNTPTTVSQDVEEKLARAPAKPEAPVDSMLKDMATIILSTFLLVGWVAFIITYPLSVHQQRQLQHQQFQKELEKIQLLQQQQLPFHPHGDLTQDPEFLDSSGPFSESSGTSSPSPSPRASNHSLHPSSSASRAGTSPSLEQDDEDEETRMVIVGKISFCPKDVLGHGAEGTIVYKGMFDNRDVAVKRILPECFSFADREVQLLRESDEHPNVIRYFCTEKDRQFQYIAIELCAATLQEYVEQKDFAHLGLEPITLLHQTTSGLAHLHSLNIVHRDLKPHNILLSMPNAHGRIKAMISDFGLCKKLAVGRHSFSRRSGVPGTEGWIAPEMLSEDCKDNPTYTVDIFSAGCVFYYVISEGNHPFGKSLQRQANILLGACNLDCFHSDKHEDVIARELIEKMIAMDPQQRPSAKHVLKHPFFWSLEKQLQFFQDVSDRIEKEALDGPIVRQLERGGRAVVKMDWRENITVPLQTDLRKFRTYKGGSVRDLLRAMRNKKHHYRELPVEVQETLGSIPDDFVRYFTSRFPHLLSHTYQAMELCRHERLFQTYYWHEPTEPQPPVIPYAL

Nc1ccc2ccc3c(N)ccc4ccc1c2c43 [1,6-diaminopyrene]
Effect on IRE1 ribonuclease activity (murine IRE1; Fig. 2): ineffective at complete inhibition | Effect on RNase L ribonuclease activity (porcine RNase L [1]; Fig. 2): ineffective at complete inhibition

Nc1ncnc2c1ncn2[C@@H]1O[C@H](COP(=O)(O)OP(=O)(O)OP(=O)(O)O)[C@@H](O)[C@H]1O [ATP]
Thermal stabilization of purified RNase L by ligand on its own (porcine RNase L H680N): pronounced stabilization | ΔTm of RNase L (porcine RNase L H680N; named ligand(s) vs RNase L alone, SI Fig. S7, listed as ATP/MgCl2): 6 ± 0.2 °C

O=c1oc2c(O)c(O)cc3c(=O)oc4c(O)c(O)cc1c4c23 [EA, ellagic acid]
IC50 (glycogen phosphorylase b): 3200 nM | IC50 (murine IRE1): 270.6 ± 0.1 nM | IC50 (porcine RNase L [1]; IC50, RNase L ribonuclease activity, 10-point dose–response, commercially sourced fresh powder, Fig. 1C, mean ± SEM of four curves): 73.5 ± 0.2 nM | Cytotoxicity (A549 cells): not cytotoxic | IC50 (Human CK2a): 419 nM | Potency of casein kinase II inhibition [2]: 20 nM | IC50 ([2]; read-out: IC50, casein kinase IIalpha (CK2α)): 40 nM | Competitive displacement of BODIPY-ATP from RNase L (porcine RNase L [3]): neither EA nor VAL could competitively displace | Decrease in potency in cells relative to in vitro against porcine RNase L ([4]; A549 and L929 cell lines): ~1,000 fold | pIC-induced RNA cleavage pattern ([4]; A549 cells, 3 h preincubation, 12 ng/mL pIC for 2 h): progressively reduced in a concentration-dependent manner

CCN(CC)CCNC(=O)c1c(C)[nH]c(/C=C2\C(=O)Nc3ccc(F)cc32)c1C [sunitinib]
Cytotoxicity (A549 cells): considerable cytotoxicity | IC50 (RNase L [5]): 1400 nM | Concentration required for the repression of RNase L cleavage activity (RNase L [6]; in cells): ~5 µM | IC50 (RNase L [6]; read-out: IC50, antiviral function of RNase L in cells): 1000 nM
